Test results reported in ChEMBL document CHEMBL1795318, “Development of tetrahydroisoquinoline-based hydroxamic acid derivatives: potent histone deacetylase inhibitors with marked in vitro and in vivo antitumor activities” (J Med Chem, 2011).
Calls of active or inactive are those of the source. The rule behind the calls is not given here.

Tests used:
HeLa = assay: Cytotoxicity against human HeLa cells after 48 hrs by MTT assay; assay type: functional, cell-based
MDA-MB-231 [1] = assay: Cytotoxicity against human MDA-MB-231 cells after 48 hrs by MTT assay; assay type: functional, cell-based; settings: MDA-MB-231, 48 h
MDA-MB-231 [2] = assay: Antitumor activity against human MDA-MB-231 cells xenografted in athymic nude mouse assessed as tumor growth inhibition at 90 mg/kg, ip qd for 21 days; assay type: functional; settings: route intraperitoneal
Mus musculus [3] = assay: Toxicity in human MDA-MB-231 cells xenografted athymic nude mouse assessed as signs of toxicity at 90 mg/kg, ip qd for 21 days; assay type: organism-based; parameters: dose 90 mg/kg, route intraperitoneal; settings: in vivo, 504 h
HL-60 = assay: Cytotoxicity against human HL60 cells after 48 hrs by MTT assay; assay type: functional, cell-based; settings: HL-60, 48 h
NB-4 = assay: Cytotoxicity against human NB4 cells after 48 hrs by MTT assay; assay type: functional, cell-based; settings: NB-4, 48 h
Histone deacetylase = assay: Inhibition of HDAC in human HeLa cell nuclear extract after 30 mins by fluorescence microplate reader; assay type: protein assay
MDA-MB-231 [4] = assay: Cell cycle arrest in human MDA-MB-231 cells assessed as accumulation at G1 phase at 0.5 uM after 48 hrs by flow cytometry analysis; assay type: functional, cell-based
[5] = Cytotoxicity against human ES2 cells after 48 hrs by MTT assay; assay type: functional, cell-based; settings: ES-2, 48 h
A549 = assay: Cytotoxicity against human A549 cells after 48 hrs by MTT assay; assay type: functional, cell-based; settings: A549, 48 h
In short: (§1)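 Cells kept in RPMI1640 with 10% FBS, 37 °C, 5% CO₂; seeded day before dosing, grown ≥4 h, treated with a concentration series for 48 h. MTT 0.5% solution added, 4 h further; formazan dissolved in DMSO 15 min, absorbance at 570 nm. Mean of three experiments.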

MDA-MB-231 [6] = assay: Antitumor activity against human MDA-MB-231 cells xenografted in athymic nude mouse assessed as tumor growth delay at 90 mg/kg, ip qd for 21 days; assay type: functional, organism-based; parameters: dose 90 mg/kg
Mus musculus [7] = assay: Toxicity in human MDA-MB-231 cells xenografted athymic nude mouse assessed as change in body weight at 90 mg/kg, ip qd for 21 days; assay type: organism-based; parameters: dose 90 mg/kg, route intraperitoneal; settings: in vivo, 504 h
K562 = assay: Cytotoxicity against human K562 cells after 48 hrs by MTT assay; assay type: functional, cell-based; settings: K562, 48 h
[8] = Cytotoxicity against human fibroblasts after 48 hrs by MTT assay; assay type: cell-based; settings: fibroblast; in short: as §1
Histone deacetylase 8 = biological target: T1, Histone deacetylase 8 (Homo sapiens, UniProt Q9BY41); assay: Inhibition of HDAC8 after 30 mins by fluorescence microplate reader
T1 sequence (Q9BY41 whole entry): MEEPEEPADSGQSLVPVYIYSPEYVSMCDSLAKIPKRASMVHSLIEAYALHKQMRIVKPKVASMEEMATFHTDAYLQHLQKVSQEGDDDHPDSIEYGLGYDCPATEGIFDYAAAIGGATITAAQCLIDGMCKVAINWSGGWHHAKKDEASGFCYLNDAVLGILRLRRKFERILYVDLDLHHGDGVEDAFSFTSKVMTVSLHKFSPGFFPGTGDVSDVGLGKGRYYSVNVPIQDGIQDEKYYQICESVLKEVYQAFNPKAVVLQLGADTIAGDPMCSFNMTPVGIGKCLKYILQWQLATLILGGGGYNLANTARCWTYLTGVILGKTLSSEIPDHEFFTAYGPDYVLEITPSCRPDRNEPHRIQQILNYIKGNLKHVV
In short: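 HDAC8 mixed with compound at various concentrations, fluorogenic substrate added, 37 °C for 30 min; stopped with developer containing trypsin and TSA. Fluorescence read after 20 min (ex 390/em 460 nm); inhibition relative to control wells, IC50 by regression of concentration/inhibition data; mean ± SD of at least three determinations.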

MDA-MB-231 [9] = assay: Cell cycle arrest in human MDA-MB-231 cells assessed as accumulation at G2 phase at 2 to 5 uM after 48 hrs by flow cytometry analysis; assay type: functional, cell-based
[10] = biological target: T2, Protein deacetylase HDAC6 (Homo sapiens, UniProt Q9UBN7); assay: Inhibition of HDAC6 in human HeLa cell nuclear extract after 30 mins by fluorescence microplate reader
T2 sequence (Q9UBN7 whole entry): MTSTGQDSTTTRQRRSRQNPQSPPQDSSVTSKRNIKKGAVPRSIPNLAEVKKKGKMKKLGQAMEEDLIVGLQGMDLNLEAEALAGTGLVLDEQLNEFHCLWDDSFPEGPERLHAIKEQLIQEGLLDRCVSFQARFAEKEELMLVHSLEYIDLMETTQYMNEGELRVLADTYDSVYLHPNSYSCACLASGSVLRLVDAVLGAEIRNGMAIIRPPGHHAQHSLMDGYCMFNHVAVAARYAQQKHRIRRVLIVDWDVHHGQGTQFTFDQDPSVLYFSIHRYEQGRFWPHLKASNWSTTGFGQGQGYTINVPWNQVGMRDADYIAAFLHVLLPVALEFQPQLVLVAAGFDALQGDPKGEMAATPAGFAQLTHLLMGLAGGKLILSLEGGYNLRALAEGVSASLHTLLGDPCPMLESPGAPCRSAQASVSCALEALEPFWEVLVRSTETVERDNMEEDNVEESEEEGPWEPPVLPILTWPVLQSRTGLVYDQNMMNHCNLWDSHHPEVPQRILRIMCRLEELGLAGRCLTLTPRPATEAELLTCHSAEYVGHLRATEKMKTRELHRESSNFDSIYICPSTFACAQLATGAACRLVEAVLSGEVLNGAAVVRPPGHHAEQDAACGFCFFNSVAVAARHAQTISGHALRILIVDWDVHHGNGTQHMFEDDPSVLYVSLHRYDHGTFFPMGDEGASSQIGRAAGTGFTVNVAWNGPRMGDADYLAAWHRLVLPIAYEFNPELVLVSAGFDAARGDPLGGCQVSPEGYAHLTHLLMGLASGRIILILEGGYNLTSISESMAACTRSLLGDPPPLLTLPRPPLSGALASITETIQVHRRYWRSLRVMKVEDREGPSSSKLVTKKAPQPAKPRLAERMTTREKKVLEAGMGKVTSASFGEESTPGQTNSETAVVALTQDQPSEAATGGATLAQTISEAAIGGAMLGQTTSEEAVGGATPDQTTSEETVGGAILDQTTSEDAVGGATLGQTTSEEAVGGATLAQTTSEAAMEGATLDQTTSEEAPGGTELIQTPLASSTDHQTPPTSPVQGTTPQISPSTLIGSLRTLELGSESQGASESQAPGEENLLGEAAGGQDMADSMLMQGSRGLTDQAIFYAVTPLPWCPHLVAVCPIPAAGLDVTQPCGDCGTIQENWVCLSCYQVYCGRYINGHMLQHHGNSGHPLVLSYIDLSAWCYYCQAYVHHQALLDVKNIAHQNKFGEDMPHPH

SMILES	IC50 (Histone deacetylase) [nM]	IC50 (Histone deacetylase 8) [nM]	IC50 [10] [nM]	IC50 (HeLa) [nM]	IC50 (MDA-MB-231 [1]) [nM]	T/C (MDA-MB-231 [2]) [%]	Activity (Mus musculus [3])	IC50 (HL-60) [nM]	IC50 (NB-4) [nM]	Activity (MDA-MB-231 [4])	IC50 [5] [nM]	IC50 (A549) [nM]	Activity (MDA-MB-231 [6])	Activity (Mus musculus [7])	IC50 (K562) [nM]	Activity [8]	Activity (MDA-MB-231 [9])
CC[C@H](C)[C@@H](CN1Cc2cc(OCC(=O)NO)ccc2C[C@H]1C(=O)Nc1ccc(OC)cc1)NC(=O)OC(C)(C)C	447	263	94	29200	2200	47	–	42700	3870	Active	7200	–	Active	–	7000	–	Active
CC[C@H](C)[C@H](NC(=O)[C@@H](NC(=O)OC(C)(C)C)C(C)C)C(=O)N1Cc2cc(OCC(=O)NO)ccc2C[C@H]1C(=O)Nc1ccc(OC)cc1	128	201	116	167000	–	–	–	–	63300	–	–	–	–	–	2780	–	–
O=C(CCCCCCC(=O)Nc1ccccc1)NO [VORINOSTAT]	–	–	–	–	–	–	Non-toxic	–	–	–	–	740	Active	Non-toxic	–	–	–
COc1ccc(NC(=O)[C@@H]2Cc3ccc(OCC(=O)NO)cc3CN2C(=O)CCc2ccccc2)cc1	–	502	–	–	1520	–	–	–	–	–	–	4800	–	–	–	–	–
CC[C@H](C)[C@H](NC(=O)[C@@H]1CCCN1C(=O)OC(C)(C)C)C(=O)N1Cc2cc(OCC(=O)NO)ccc2C[C@H]1C(=O)Nc1ccc(OC)cc1	65	192	141	184000	–	–	–	76800	5150	–	–	–	–	–	2320	–	–
CC[C@H](C)[C@H](NC(=O)C1CCNCC1)C(=O)N1Cc2cc(OCC(=O)NO)ccc2C[C@H]1C(=O)Nc1ccc(OC)cc1.Cl	71	1440	169	102000	–	–	–	–	> 200000	–	–	–	–	–	51700	–	–
CC[C@H](C)[C@@H](CN1Cc2cc(OCC(=O)NO)ccc2C[C@H]1C(=O)Nc1ccc(OC)cc1)NC(=O)CC(C)(C)C	297	333	158	63500	2540	87	–	25700	5570	–	–	–	Active	–	10000	–	–

Second part, led by results:

IC50 (Histone deacetylase) [nM]	IC50 (Histone deacetylase 8) [nM]	IC50 [10] [nM]	SMILES	IC50 (HeLa) [nM]	IC50 (MDA-MB-231 [1]) [nM]	T/C (MDA-MB-231 [2]) [%]	Activity (Mus musculus [3])	IC50 (HL-60) [nM]	IC50 (NB-4) [nM]	Activity (MDA-MB-231 [4])	IC50 [5] [nM]	IC50 (A549) [nM]	Activity (MDA-MB-231 [6])	Activity (Mus musculus [7])	IC50 (K562) [nM]	Activity [8]	Activity (MDA-MB-231 [9])
58	139	47	CC[C@H](C)[C@H](NC(=O)OC(C)(C)C)C(=O)N1Cc2cc(OCC(=O)NO)ccc2C[C@H]1C(=O)Nc1ccc(OC)cc1	37100	790	63	Non-toxic	47600	1500	Active	5000	940	Active	Non-toxic	1470	Toxic	Active
73	68	163	CC[C@H](C)[C@H](NC(=O)[C@@H](N)C(C)C)C(=O)N1Cc2cc(OCC(=O)NO)ccc2C[C@H]1C(=O)Nc1ccc(OC)cc1.Cl	118000	–	–	–	–	69900	–	–	–	–	–	20400	–	–
–	103	–	COc1ccc(NC(=O)[C@@H]2Cc3ccc(OCC(=O)NO)cc3CN2C(=O)[C@H](Cc2ccccc2)NC(=O)OC(C)(C)C)cc1	–	1290	–	–	–	–	–	–	12700	–	–	–	–	–
–	141	–	COc1ccc(NC(=O)[C@@H]2Cc3ccc(OCC(=O)NO)cc3CN2C(=O)Cc2ccccc2)cc1	–	4450	–	–	–	–	–	–	117000	–	–	–	–	–
214	147	164	CC[C@H](C)[C@H](NC(=O)C1CCN(C(=O)OC(C)(C)C)CC1)C(=O)N1Cc2cc(OCC(=O)NO)ccc2C[C@H]1C(=O)Nc1ccc(OC)cc1	> 200000	–	–	–	–	68200	–	–	–	–	–	12300	–	–
108	47	191	CC[C@H](C)[C@H](NC(=O)[C@@H]1CCCN1)C(=O)N1Cc2cc(OCC(=O)NO)ccc2C[C@H]1C(=O)Nc1ccc(OC)cc1.Cl	> 200000	–	–	–	69800	9280	–	–	–	–	–	6590	–	–
–	104	–	COc1ccc(NC(=O)[C@@H]2Cc3ccc(OCC(=O)NO)cc3CN2C(=O)[C@@H](NC(=O)OC(C)(C)C)C(C)C)cc1	–	1580	–	–	–	–	–	–	840	–	–	–	–	–
–	164	–	COc1ccc(NC(=O)[C@@H]2Cc3ccc(OCC(=O)NO)cc3CN2C(=O)c2ccccc2)cc1	–	3050	–	–	–	–	–	–	5950	–	–	–	–	–
–	114	–	COc1ccc(NC(=O)[C@@H]2Cc3ccc(OCC(=O)NO)cc3CN2C(=O)CCCc2ccccc2)cc1	–	2770	–	–	–	–	–	–	3580	–	–	–	–	–
